Activity calls are given as the source filed them. No cut-off for these calls is given here.
What was measured:
[1] = molecular target: T1, Casein kinase I isoform delta (Homo sapiens, UniProt P48730); assay: Inhibition of recombinant human N-terminal GST-tagged CK1delta (1 to 294 residues) at 40 uM using casein as substrate measured after 60 mins in presence of ATP by Kinase-Glo reagent-based luminescence assay relative to control
Target sequence in this assay (P48730 whole entry, looked up, the tested form may be a part, canonical isoform): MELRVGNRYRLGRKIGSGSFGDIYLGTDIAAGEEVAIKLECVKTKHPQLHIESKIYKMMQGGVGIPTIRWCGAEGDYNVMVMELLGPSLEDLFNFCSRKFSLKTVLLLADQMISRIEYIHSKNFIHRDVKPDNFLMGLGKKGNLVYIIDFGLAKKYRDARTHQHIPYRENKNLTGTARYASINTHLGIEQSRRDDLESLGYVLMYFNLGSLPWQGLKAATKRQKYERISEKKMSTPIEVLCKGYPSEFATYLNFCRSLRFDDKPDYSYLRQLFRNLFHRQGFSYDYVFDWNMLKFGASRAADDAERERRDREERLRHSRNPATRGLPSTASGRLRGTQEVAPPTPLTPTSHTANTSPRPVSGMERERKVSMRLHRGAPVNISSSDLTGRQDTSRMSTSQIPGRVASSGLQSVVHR

[2] = molecular target: T1, Casein kinase I isoform delta; assay: Inhibition of recombinant human N-terminal GST-tagged CK1delta (1 to 294 residues) using casein as substrate measured after 60 mins in presence of ATP by Kinase-Glo reagent-based luminescence assay
Target sequence in this assay (P48730 whole entry, the tested form may be a part, canonical isoform): as the sequence (P48730 whole entry, looked up, the tested form may be a part, canonical isoform) above

[3] = Inhibition of porcine brain CK1delta using RRKHAAIGpSAYSITA as substrate incubated for 30 mins in presence of [gamma-33P]ATP by scintillation counting method; type: tissue-based, Sus scrofa domesticus
[4] = molecular target: T1, Casein kinase I isoform delta; assay: Inhibition of wild-type human CK1delta using PLSRTLpSVASLPGL as substrate incubated for 40 mins in presence of ATP by Kinase-Glo luminescence assay
Target sequence in this assay (P48730 whole entry, the tested form may be a part, canonical isoform): as the sequence (P48730 whole entry, looked up, the tested form may be a part, canonical isoform) above

[5] = molecular target: T2, Casein kinase I isoform epsilon (Homo sapiens, UniProt P49674); assay: Inhibition of wild-type human CK1epsilon using PLSRTLpSVASLPGL as substrate incubated for 70 mins in presence of ATP by Kinase-Glo luminescence assay
Target sequence in this assay (P49674 whole entry, the tested form may be a part, canonical isoform): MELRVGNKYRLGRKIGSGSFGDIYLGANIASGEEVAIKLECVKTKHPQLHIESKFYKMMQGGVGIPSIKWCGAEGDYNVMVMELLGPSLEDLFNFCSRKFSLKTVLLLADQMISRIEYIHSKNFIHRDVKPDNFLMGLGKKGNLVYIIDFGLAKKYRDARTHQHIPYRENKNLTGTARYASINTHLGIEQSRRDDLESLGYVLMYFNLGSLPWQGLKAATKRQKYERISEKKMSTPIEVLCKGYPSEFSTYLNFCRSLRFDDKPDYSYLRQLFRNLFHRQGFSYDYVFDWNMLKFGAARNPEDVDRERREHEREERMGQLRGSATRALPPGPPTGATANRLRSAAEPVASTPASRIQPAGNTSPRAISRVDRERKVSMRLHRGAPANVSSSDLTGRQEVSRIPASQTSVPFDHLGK

[6] = molecular target: Casein kinase I isoform alpha (Homo sapiens) (UniProt P48729); assay: Binding affinity to wild-type human partial length CSNK1A1 (M1 to L301 residues) expressed in mammalian expression system at 10 uM by Kinomescan method relative to control
Sequence of Casein kinase I isoform alpha (Homo sapiens) (P48729 2-337 limits assumed): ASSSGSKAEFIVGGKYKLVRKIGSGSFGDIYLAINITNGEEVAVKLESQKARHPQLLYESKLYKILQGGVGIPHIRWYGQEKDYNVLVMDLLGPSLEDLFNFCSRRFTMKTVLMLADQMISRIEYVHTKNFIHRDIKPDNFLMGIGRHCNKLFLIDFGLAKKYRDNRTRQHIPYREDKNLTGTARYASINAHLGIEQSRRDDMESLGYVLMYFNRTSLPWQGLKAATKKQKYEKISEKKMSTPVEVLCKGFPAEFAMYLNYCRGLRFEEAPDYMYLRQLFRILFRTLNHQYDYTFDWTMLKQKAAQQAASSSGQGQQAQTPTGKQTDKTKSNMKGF
Procedure, shortened: (§1)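 KINOMEscan competition binding across the CK1 isoform panel, compound at 10 µM. Reported as % binding relative to a […].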

[7] = molecular target: T3, Casein kinase I isoform alpha-like (Homo sapiens) (UniProt Q8N752); assay: Binding affinity to wild-type human full length CSNK1A1L (M1 to N337 residues) expressed in bacterial expression system at 10 uM by Kinomescan method relative to control; procedure, shortened: as §1
T3 sequence (whole entry): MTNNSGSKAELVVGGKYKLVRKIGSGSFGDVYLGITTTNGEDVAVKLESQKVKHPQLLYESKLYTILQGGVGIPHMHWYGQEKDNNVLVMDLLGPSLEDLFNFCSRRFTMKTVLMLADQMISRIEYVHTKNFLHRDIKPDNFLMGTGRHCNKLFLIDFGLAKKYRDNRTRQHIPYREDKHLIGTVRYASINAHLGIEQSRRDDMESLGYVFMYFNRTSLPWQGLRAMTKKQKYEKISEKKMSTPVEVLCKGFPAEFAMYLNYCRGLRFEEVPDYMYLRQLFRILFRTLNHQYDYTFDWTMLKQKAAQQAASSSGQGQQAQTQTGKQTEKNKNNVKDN

[8] = molecular target: Casein kinase I isoform gamma-1 (Homo sapiens) (UniProt Q9HCP0); assay: Binding affinity to wild-type human partial length CSNK1G1 (T15 to S353 residues) expressed in bacterial expression system at 10 uM by Kinomescan method relative to control; procedure, shortened: as §1
Sequence of Casein kinase I isoform gamma-1 (Homo sapiens) (Q9HCP0 whole entry, looked up, the tested form may be a part, canonical isoform): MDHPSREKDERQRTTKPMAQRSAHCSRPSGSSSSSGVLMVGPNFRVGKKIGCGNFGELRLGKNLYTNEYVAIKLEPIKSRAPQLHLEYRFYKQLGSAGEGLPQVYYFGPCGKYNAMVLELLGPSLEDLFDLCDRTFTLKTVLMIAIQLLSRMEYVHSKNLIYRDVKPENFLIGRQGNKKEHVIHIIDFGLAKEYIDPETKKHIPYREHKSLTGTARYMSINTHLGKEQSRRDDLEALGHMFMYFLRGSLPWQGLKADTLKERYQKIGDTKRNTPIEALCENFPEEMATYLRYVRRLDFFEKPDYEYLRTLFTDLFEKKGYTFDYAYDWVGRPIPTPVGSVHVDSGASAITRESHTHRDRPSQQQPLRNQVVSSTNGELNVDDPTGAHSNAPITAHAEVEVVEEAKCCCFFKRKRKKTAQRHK

[9] = molecular target: Casein kinase I isoform gamma-2 (Homo sapiens) (UniProt P78368); assay: Binding affinity to wild-type human full length CSNK1G2 (M1 to K415 residues) expressed in bacterial expression system at 10 uM by Kinomescan method relative to control; procedure, shortened: as §1
Sequence of Casein kinase I isoform gamma-2 (Homo sapiens) (P78368 whole entry, looked up, the tested form may be a part, canonical isoform): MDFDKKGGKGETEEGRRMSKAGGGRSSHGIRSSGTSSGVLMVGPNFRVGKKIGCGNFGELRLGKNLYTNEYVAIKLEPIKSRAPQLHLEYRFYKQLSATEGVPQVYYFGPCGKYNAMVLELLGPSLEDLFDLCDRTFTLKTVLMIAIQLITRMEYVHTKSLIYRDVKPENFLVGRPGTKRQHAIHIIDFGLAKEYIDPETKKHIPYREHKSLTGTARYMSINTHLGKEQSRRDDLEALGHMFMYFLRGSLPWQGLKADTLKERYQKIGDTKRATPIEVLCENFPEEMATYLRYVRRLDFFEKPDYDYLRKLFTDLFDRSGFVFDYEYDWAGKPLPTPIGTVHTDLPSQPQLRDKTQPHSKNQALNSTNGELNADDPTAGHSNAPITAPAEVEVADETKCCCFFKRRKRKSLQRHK

[10] = molecular target: Casein kinase I isoform gamma-3 (Homo sapiens) (UniProt Q9Y6M4); assay: Binding affinity to wild-type human full length CSNK1G3 (M1 to K447 residues) expressed in bacterial expression system at 10 uM by Kinomescan method relative to control; procedure, shortened: as §1
Sequence of Casein kinase I isoform gamma-3 (Homo sapiens) (Q9Y6M4 whole entry, looked up, the tested form may be a part, canonical isoform): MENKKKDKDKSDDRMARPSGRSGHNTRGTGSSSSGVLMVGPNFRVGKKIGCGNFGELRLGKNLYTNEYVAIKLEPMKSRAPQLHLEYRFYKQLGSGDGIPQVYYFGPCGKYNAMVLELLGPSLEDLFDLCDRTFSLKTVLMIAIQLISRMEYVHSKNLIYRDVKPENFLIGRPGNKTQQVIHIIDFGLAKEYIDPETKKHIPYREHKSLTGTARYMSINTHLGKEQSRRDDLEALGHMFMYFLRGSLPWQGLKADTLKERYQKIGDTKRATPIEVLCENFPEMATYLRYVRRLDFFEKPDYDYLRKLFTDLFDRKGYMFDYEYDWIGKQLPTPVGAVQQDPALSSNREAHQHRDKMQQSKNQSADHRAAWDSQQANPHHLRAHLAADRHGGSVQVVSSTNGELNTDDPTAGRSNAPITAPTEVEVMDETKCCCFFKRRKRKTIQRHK

[11] = molecular target: T1, Casein kinase I isoform delta; assay: Binding affinity to wild-type human full length CSNK1D (M1 to K409 residues) expressed in bacterial expression system at 10 uM by Kinomescan method relative to control; procedure, shortened: as §1
Target sequence in this assay (P48730 whole entry, looked up, the tested form may be a part, canonical isoform): as the sequence (P48730 whole entry, looked up, the tested form may be a part, canonical isoform) above

[12] = molecular target: T2, Casein kinase I isoform epsilon; assay: Binding affinity to wild-type human full length CSNK1E (M1 to K416 residues) expressed in bacterial expression system at 10 uM by Kinomescan method relative to control; procedure, shortened: as §1
Target sequence in this assay (P49674 whole entry, looked up, the tested form may be a part, canonical isoform): as the sequence (P49674 whole entry, the tested form may be a part, canonical isoform) above

PBL [13] = assay: Cytotoxicity against human PBL cells assessed as inhibition of cell growth after 72 hrs by resazurin based assay
Procedure, shortened: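 Gradient-isolated PBL held overnight in RPMI-1640 with 10% FBS. Non-adherent resting cells (no PHA) at 5×10^5 cells/mL, exposed to compounds for 72 h. Viability read as resazurin fluorescence at 590 nm over 4 h.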

PBL [14] = assay: Cytotoxicity against PHA-stimulated human PBL assessed as inhibition of cell growth after 72 hrs by resazurin based assay
Procedure, shortened: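 PBL isolated from buffy coats by Lymphoprep density gradient, held overnight in RPMI-1640 with 10% FBS. Non-adherent cells at 5×10^5 cells/mL with 2.5 µg/mL PHA. 72 h compound exposure; viability by resazurin fluorescence at 590 nm over 4 h.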

Fibroblast = assay: Cytotoxicity against human fibroblast assessed as inhibition of cell growth after 72 hrs by resazurin based assay
Procedure, shortened: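 Normal adult fibroblasts grown in DMEM with 10% FBS, seeded at 2×10^4 cells per well. Compounds added after 24 h at several concentrations; viability read 72 h later by resazurin fluorescence at 590 nm over 4 h.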

[15] = molecular target: T1, Casein kinase I isoform delta; assay: Inhibition of recombinant human full-length N-terminal GST-tagged CK1delta using casein as substrate measured after 10 mins in presence of ATP by Kinase-Glo reagent-based luminescence assay
Procedure, shortened: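 Full-length CK1δ at 26 nM with 0.1% casein and 4 µM ATP added, in 50 mM HEPES pH 7.5, 1 mM EDTA, 1 mM EGTA, 15 mM Mg acetate. Ten inhibitor concentrations from 100 to 0.026 µM. 10 min at 30 °C, Kinase-Glo stop, luminescence read after 10 min at 30 °C. IC50 given as mean ± standard error of three independent experiments.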
Target sequence in this assay (P48730 whole entry, the tested form may be a part, canonical isoform): as the sequence (P48730 whole entry, looked up, the tested form may be a part, canonical isoform) above

[16] = molecular target: T1, Casein kinase I isoform delta; assay: ATP competitive inhibition of recombinant human N-terminal GST-tagged CK1delta (1 to 294 residues) in presence of varying level of ATP by Kinase-Glo reagent-based luminescence assay
Procedure, shortened: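 Truncated enzyme (16 ng) in 50 mM HEPES pH 7.5, 1 mM EDTA, 1 mM EGTA, 15 mM Mg acetate with 0.1% casein; ATP in the added mix at 4, 40 or 400 µM (Fig. 8-B gives 2, 20, 200 µM). 60 min at 30 °C, then Kinase-Glo, luminescence read after 10 min at 25 °C. Activity is compared across ATP levels.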
Target sequence in this assay (P48730 whole entry, looked up, the tested form may be a part, canonical isoform): as above

Row | Structure (SMILES) | inhibition [1] | IC50 [2] | further results
1 | COc1cc(OC)cc(-c2nc3cc(NCc4ccccc4)nc(N)n3n2)c1 | 19.4% |  | 
2 | COc1cccc(-c2nc3nc(NCc4ccccc4)nc(N)n3n2)c1 | 18.1% |  | 
3 | Nc1nc(NCc2ccccc2)nc2nc(-c3cccc(O)c3)nn12 | 84.2% | 0.46 µM | 
4 | Nc1nc(NCc2ccc(F)cc2)nc2nc(-c3cc(O)cc(O)c3)nn12 | 87% | 0.47 µM | 
5 | Nc1nc(NCc2ccccc2)nc2nc(-c3ccc(O)c(O)c3)nn12 | 93.8% | 0.91 µM | 
6 | COc1cc(OC)cc(-c2nc3nc(NCc4ccccc4)nc(N)n3n2)c1 | 4.5% |  | 
7 | CCOC(=O)c1cnc(NCc2ccc(OC)c(OC)c2)n2nc(-c3ccccc3)nc12 | 35.7% |  | 
8 | CCOC(=O)c1cnc(N)n2nc(-c3ccccc3)nc12 | 62.2% | 8.67 µM | 
9 | Nc1nc(NCc2ccc(Cl)cc2)nc2nc(-c3cc(O)cc(O)c3)nn12 | 95.8% | 0.75 µM | 
10 | COc1cc(OC)cc(-c2nc3cc(N(C)C)nc(N)n3n2)c1 | 33.5% |  | 
11 | COc1cc(OC)cc(-c2nc3nc(NCc4ccc(F)cc4)nc(N)n3n2)c1 | 10.5% |  | 
12 | CCOC(=O)c1cnc(NC)n2nc(-c3cccc(O)c3)nc12 | 7.1% |  | 
13 | NCCNC(=O)c1cnc(N)n2nc(-c3cc(O)cc(O)c3)nc12 | 93.6% | 0.21 µM | 
14 | CCOC(=O)c1cnc(NCc2ccc(-c3ccccc3)cc2)n2nc(-c3cccc(OC)c3)nc12 | 17.5% |  | 
15 | Nc1ncc(C(=O)O)c2nc(-c3cccc(O)c3)nn12 | 75.8% | 26.7 µM | 
16 | COc1cc(OC)cc(-c2nc3nc(NCc4cccc(C)c4)nc(N)n3n2)c1 | 13.9% |  | 
17 | CCC(CO)Nc1nc(NCc2ccc(-c3ccccn3)cc2)c2ncn(C(C)C)c2n1 (configuration not stated) |  |  | IC50 [3]: 0.4 µM
18 | Nc1nc(NCc2ccccc2)nc2nc(-c3ccc(O)cc3)nn12 | 70.4% | 1.32 µM | 
19 | CCOC(=O)c1cnc(N)n2nc(-c3ccc(OCc4ccccc4)cc3)nc12 | 39.7% |  | 
20 | Nc1nc(NCc2ccccc2)cc2nc(-c3cc(O)cc(O)c3)nn12 | 80.2% | 0.74 µM | 
21 | CC(C)(C)OC(=O)NCCNC(=O)c1cnc(N)n2nc(-c3cc(O)cc(O)c3)nc12 | 84.2% | 5.32 µM | 
22 | CCOC(=O)c1cnc(N)n2nc(-c3cc4ccccc4[nH]3)nc12 | 22.4% |  | 
23 | CCNC(=O)c1cnc(N)n2nc(-c3cc(O)cc(O)c3)nc12 | 86.1% | 0.99 µM | 
24 | CCOC(=O)c1cnc(N)n2nc(-c3ccc(O)c(O)c3)nc12 | 98% | 4.75 µM | 
25 | CCOC(=O)c1cnc(N)n2nc(-c3ccc(OC)cc3)nc12 | 50.3% |  | 
26 | CCOC(=O)c1cnc(N)n2nc(C3CCCC3)nc12 | 76.8% | 12.3 µM | 

Row | Structure (SMILES) | inhibition [1] | IC50 [2] | further results
27 | CCOC(=O)c1cnc(N)n2nc(-c3cc(OC)cc(OC)c3)nc12 | 18.8% |  | 
28 | COc1cc(OC)cc(-c2nc3nc(NCc4ccc(Cl)cc4)nc(N)n3n2)c1 | 9.7% |  | 
29 | Cc1cccc(CNc2nc(N)n3nc(-c4cc(O)cc(O)c4)nc3n2)c1 | 79.7% | 0.53 µM | 
30 | CCOC(=O)c1cnc(N)n2nc(-c3ccncc3)nc12 | 59.7% | 20.2 µM | 
31 | Nc1nc(NCc2ccccc2)cc2nc(-c3cccc(O)c3)nn12 | 75.2% | 0.3 µM | 
32 | CCOC(=O)c1cnc(N)n2nc(-c3ccc(F)cc3)nc12 | 44.7% |  | 
33 | Nc1nccc(-c2c(-c3ccc(F)cc3)ncn2C2CCN(Cc3ccon3)CC2)n1 |  |  | IC50 [4]: 0.0039 µM; IC50 [5]: 0.017 µM
34 | CCOC(=O)c1cnc(NCc2ccc(-c3ccccc3)cc2)n2nc(-c3cccc(O)c3)nc12 | 9% |  | 
35 | CCOC(=O)c1cnc(N)n2nc(-c3cccc([N+](=O)[O-])c3)nc12 | 21.6% |  | 
36 | CCOC(=O)c1cnc(NCc2ccc(OC)c(OC)c2)n2nc(-c3ccc(F)cc3)nc12 | 11.3% |  | 
37 | CCOC(=O)c1cnc(N)n2nc(-c3ccc(O)cc3)nc12 | 39.3% |  | 
38 | Oc1cccc(-c2nc3nc(NCc4ccccc4)nc(NCc4ccccc4)n3n2)c1 | -8.5% |  | 
39 | CCOC(=O)c1cnc(NCc2ccccc2)n2nc(-c3cccc(O)c3)nc12 | 1.2% |  | 
40 | NCCNC(=O)c1cnc(N)n2nc(-c3cccc(O)c3)nc12 | 93% | 1.26 µM | 
41 | CCOC(=O)c1cnc(N)n2nc(-c3cccc(O)c3)nc12 | 88.9% | 2.06 µM | 
42 | CCOC(=O)c1cnc(NCc2ccccc2)n2nc(-c3cccc(OC)c3)nc12 | 10.9% |  | 
43 | Nc1nc(NCc2ccccc2)nc2nc(-c3cc(O)cc(O)c3)nn12 | 85.3% | 0.18 µM | Activity [6]: 3.2%; Activity [7]: 14%; Activity [8]: 32%; Activity [9]: 20%; Activity [10]: 14%; Activity [11]: 14%; Activity [12]: 1.4%; IC50 (PBL [13]): > 10 µM; IC50 (PBL [14]): > 10 µM; IC50 (Fibroblast): > 10 µM; IC50 [15]: 0.3 µM; inhibition [16]: Active
44 | CCOC(=O)c1cnc(N)n2nc(-c3cccc(N)c3)nc12 | 66.8% | 16.6 µM | 
45 | CCOC(=O)c1cnc(N)n2nc(-c3cc(O)cc(O)c3)nc12 | 97.8% | 0.48 µM | 
46 | CCOC(=O)c1cnc(N)n2nc(C)nc12 | 66.6% | 15.2 µM | 
47 | CCOC(=O)c1cnc(N)n2nc(-c3cccc(OC)c3)nc12 | 52% | 25 µM | 
48 | CCOC(=O)c1cnc(N)n2nc(-c3cccc(F)c3)nc12 | 53.7% | 15.2 µM | 
49 | Nc1nc(NC2CCCCC2)nc2nc(-c3cc(O)cc(O)c3)nn12 | 89.3% | 0.67 µM | 
50 | COc1cc(O)cc(-c2nc3nc(NC4CCCCC4)nc(N)n3n2)c1 | 68.6% | 3.3 µM | 
51 | CC(C)(C)OC(=O)NCCNC(=O)c1cnc(N)n2nc(-c3cccc(O)c3)nc12 | 16.8% |  | 
52 | CCNC(=O)c1cnc(N)n2nc(-c3cccc(O)c3)nc12 | 90.4% | 0.32 µM | 
